# Assay outcomes (PubChem)
# Hits are enriched below; roughly 1.5% of the tested compounds scored in any of these assays.
# TNAP act mid DEA: activators of human TNAP at intermediate phosphate acceptor. P05186. purified TNAP, CDP-star luminescence, 100 mM DEA, 30 min; active compounds read high; scale: 0 levamisole-inhibited, 1 vehicle-only enzyme. activation factor at 20 µM. 64,000 tested, under 10 active. AID 813;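 active = activation factor of at least 2 at 20 µM, relative to controls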
# Target sequence (P05186 whole entry, looked up): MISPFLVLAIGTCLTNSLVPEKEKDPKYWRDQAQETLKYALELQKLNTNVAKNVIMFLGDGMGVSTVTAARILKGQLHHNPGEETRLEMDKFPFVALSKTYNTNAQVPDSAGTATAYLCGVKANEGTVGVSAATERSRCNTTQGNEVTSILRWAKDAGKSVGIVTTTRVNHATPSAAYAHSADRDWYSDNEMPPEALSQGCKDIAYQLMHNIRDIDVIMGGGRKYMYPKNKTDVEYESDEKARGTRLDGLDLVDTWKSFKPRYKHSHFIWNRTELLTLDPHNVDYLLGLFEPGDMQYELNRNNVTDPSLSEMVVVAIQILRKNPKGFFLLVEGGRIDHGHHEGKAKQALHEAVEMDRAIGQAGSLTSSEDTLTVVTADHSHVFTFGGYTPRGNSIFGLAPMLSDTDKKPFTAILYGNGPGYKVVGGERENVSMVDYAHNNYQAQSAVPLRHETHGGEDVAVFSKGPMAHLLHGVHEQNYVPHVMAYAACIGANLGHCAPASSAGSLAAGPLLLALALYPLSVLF
# DPM-DC inhibit: inhibitors of Streptococcus pneumoniae diphosphomevalonate decarboxylase; 0.49% of 65,000 active; purified DPM-DC, PK/LDH coupled NADH fluorescence; calls only at 10 µM; AID 556;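 active = the 320 compounds with the highest percent inhibition in the single-dose primary screen, excluding strongly autofluorescent ones, cut at about 32% in these data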;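 also: kinetic rate of NADH fluorescence loss reporting ADP formed by the decarboxylase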
# MK inhibit: S. pneumoniae mevalonate kinase inhibition; inhibition, % at 10 µM; purified MK, PK/LDH-coupled NADH absorbance 340 nm; 0.48% of 65,000 active;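 active = ranked among the strongest by inhibition in the single 10 µM screen, a fixed top-ranked set picked for dose follow-up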
# Ec RNAP inh: blocks E. coli RNA polymerase transcription. P0A8V2. fluorescence transcription assay. inhibition, %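 (tested at 10 µM)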. 0.2% of 62,000 active. AID 559; in the data active = inhibition above about 20%;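 also: 0% = enzyme without compound and 100% = no enzyme blank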
# PMK inhibit: S. pneumoniae PMK inhibition; purified PMK, PK/LDH-coupled NADH absorbance 340 nm; inhibition, % at 10 µM; 0.49% of 65,000 active;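 active = top-ranked compounds by inhibition in the single 10 µM screen, taking a fixed number of the strongest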;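 also: 0% = full reaction with DMSO carrier and 100% = background rate without enzyme reaction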
# AP ELISA ortho: orthogonal test for alternative complement pathway inhibitors. Human serum alternative complement pathway, LPS-coated ELISA, C3 deposition; tested in compound mixtures. inhibition, % at 5 µM. 0.08% of 62,000 active. AID 1235;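 active = inhibition above 30% in each of the two pooled mixtures holding the compound, so the lower value exceeds 30%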;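 also: 0% = serum in Mg-EGTA without compound and 100% = EDTA serum blank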
#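 Medium: diluted human serum in Mg2+-EGTA GVB++. Assay system: human serum complement alternative pathway, C3 deposition onto LPS. Also added: Plate-bound LPS. Technique: Anti-C3 ELISA, OD 450 nm. Measure: percent inhibition. Incubation: 1 h at 37 °C. Dosing: 5 µM each compound, pools of ten, 50 µM per pool.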
# * = called active by the depositor; i = inactive; / = no result given; + = active, no number; [ ] = dose if it differs, or a comment.
SMILES,TNAP act mid DEA,DPM-DC inhibit,MK inhibit,Ec RNAP inh,PMK inhibit,AP ELISA ortho
COC(=O)Sc1nnc(-c2ccc(Br)cc2)o1,1,+,5.0,10.0,16.0,-1.2
O=C(Nc1ccc(N2CCCCC2)cc1)c1cccnc1,1,+,2.0,-2.4,8.0,13.0
c1coc(-c2nc(-c3ccco3)c(-c3ccco3)nc2-c2ccco2)c1,0.9,/,16.0,22.9*,16.0,13.8
Clc1ccc2oc(-c3ccccn3)nc2c1,0.9,i,11.0,8.9,14.0,38.1*
CCCC1(CCC)NC(=O)N(CC(=O)Nc2cccc(OC)c2)C1=O,0.9,i,4.0,40.4*,12.0,7.3
Cc1nn(Cc2ccccc2)c2c1C(c1ccncc1)C(C#N)=C(N)O2 (stereo not drawn),0.9,i,8.0,3.6,31.0*,-3.0
CC(C)c1ccc(O)c(N)c1,0.9,i,0.0,5.6,5.0,24.1
COc1ccc2c(c1)C1(C)CC(C)(C)N2C(=O)N1c1ccccc1 (stereo not drawn),0.9,+,2.0,11.7,0.0,-8.0
CCc1nn(C(C)C(=O)NC(C)CCc2ccco2)c(=O)c2cc3occc3n12 (stereo not drawn),0.9,i,0.0,2.7,27.0*,10.0
Cn1c(=O)cc(SCC(=O)N2CCCC2)c2ccccc21,0.7,i,6.0,1.7,7.0,16.0
CCOC(=O)C1=C(C)N=C2SC(C)C(=O)N2C1c1ccc(OCC)c(OCC)c1 (stereo not drawn),0.9,i,1.0,7.7,14.0,5.5
COc1ccc(S(=O)(=O)Nc2ccc3oc(C)c(C(=O)O)c3c2)cc1,1,i,9.0,-6.6,0.0,-4.1
CC1=C(C(=O)Nc2ccccc2C)C(c2ccc(C)o2)C2=C(CCCC2=O)N1 (stereo not drawn),0.9,i,0.0,10.1,18.0,-4.8
CCOc1ccccc1C(=O)NCC(=O)OCC(=O)c1ccc2c(c1)OCCO2,1,i,0.0,8.9,26.0*,-0.3
COCC(C)NCc1ccc(C)cc1C (stereo not drawn),0.9,i,52.0*,5.9,1.0,8.6
COc1cc(NC(=O)CN2C(=O)NC(C)(CCC(C)C)C2=O)cc(OC)c1 (stereo not drawn),1,i,0.0,7.0,15.0,7.4
COCCCNc1c2c3c(cccc3[nH]c1=O)C(=O)c1ccccc1-2,0.9,/,/,12.1,/,-1.7
OCCSc1c(F)c(SCCO)c(SCCO)c(F)c1SCCO,1,i,12.0,0.8,3.0,-3.8
COc1ccc(C2C3=C(CC(C)(C)CC3=O)Nc3c2c(=O)[nH]c2nc(C)nn32)cc1 (stereo not drawn),1,i,15.0,9.1,5.0,0.7
CCOc1ccc(NCc2nnc(SCC(=O)Nc3cc(C)on3)n2-c2ccccc2OC)cc1,0.9,i,6.0,9.4,0.0,1.7
CCCc1cc(=O)n2[nH]c(-c3ccccc3)cc2n1,/,i,3.0,/,17.0,/
CCOC(=O)CNC(=O)c1ccc2c(c1)OCCO2,0.9,i,0.0,10.8,23.0,3.1
CCC(=O)Oc1ccc2c(C)cc(=O)oc2c1C,0.9,+[fluoresces],7.0,-25.4,12.0,13.7
O=C(NCc1ccccc1)c1ccc(COCC(F)(F)F)o1,0.9,i,2.0,3.0,1.0,10.8
CCOc1ncccc1C(=O)OCC(=O)c1c(N)n(C)c(=O)n(C)c1=O,1,i,14.0,5.2,0.0,14.0
SMILES,TNAP act mid DEA,DPM-DC inhibit,MK inhibit,Ec RNAP inh,PMK inhibit,AP ELISA ortho
CN(C)C(=O)N1CCC(C(=O)NCc2cccs2)CC1,0.9,+,0.0,3.2,22.0,-4.6
Cc1ccc(NC2c3ncccc3C(=O)N2c2ccccc2C)cc1C (stereo not drawn),0.9,i,83.0*,6.0,23.0,5.1
CCOC(=O)C1CCCN(Cc2c(F)cccc2Cl)C1 (stereo not drawn),0.9,i,35.0,6.6,0.0,2.7
OCC#CCSc1nnc(-c2ccc(Br)cc2)o1,1,i,11.0,39.7*,10.0,7.9
O=C(c1ccccc1F)N(Cc1ccccc1)C1CCS(=O)(=O)C1 (stereo not drawn),0.9,+,29.0,4.5,14.0,22.9
Cc1c(=O)n(OCc2c(F)cccc2F)c2ccccc2[n+]1[O-],0.8,i,6.0,8.2,11.0,/
CCOc1ccc(-n2c(-c3ccco3)n[nH]c2=S)cc1,0.9,i,60.0*,-4.0,11.0,-9.7
